Measured values reported in ChEMBL document CHEMBL1955769 (Bioorg Med Chem Lett, 2012).
In brackets after ≈: the same amount, converted by molar mass.

Legend:
Histone deacetylase 1 = Histone deacetylase 1 (Homo sapiens, UniProt Q13547); assay: Inhibition of HDAC1
Histone deacetylase 2 = Histone deacetylase 2 (Homo sapiens, UniProt Q92769); assay: Inhibition of HDAC2
[1] = Solubility of the compound in 10 % DMSO/Water; type: physicochemical
HCT-116 [2] = assay: Antiproliferative activity against human HCT116 cells after 3 days by WST-1 assay; type: functional, cell-based; details: HCT-116, 72 h
Method in brief: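 HCT116 human colon cancer cells exposed to compounds for 3 days; growth read by WST-1 assay; IC50 derived from triplicate assays.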

[3] = Half life in BALB/c mouse at 45 mg/kg, po by HPLC-ESI-MS/MS analysis; type: ADME, organism-based; parameters: dose 45 mg/kg, route oral; details: in vivo
HCT-116 [4] = assay: Induction of cell cycle arrest in human HCT116 cells assessed as accumulation at G0/G1 phase at 10 uM after 48 hrs by flow cytometry (reference value: 81.9 %); type: functional
Method in brief: (§1)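 HCT116 cells (1.0 × 10^6) were plated for 24 h, then exposed to compound for 24 or 48 h, with 0.1% DMSO as control. DNA staining used a BD Cycletest Plus DNA reagent kit, and phase percentages (subG1, G0/G1, S, G2/M) were scored; data representative of three independent experiments.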

HCT-116 [5] = assay: Induction of cell cycle arrest in human HCT116 cells assessed as accumulation at SubG1 phase at 10 uM after 24 hrs by flow cytometry (reference value: 5.7 %); type: functional; method in brief: as §1
HCT-116 [6] = assay: Antitumor activity against human HCT116 cells xenografted in BALB/c nu/nu mouse assessed as suppression of tumor growth at 80 mg/kg, po administered every alternate days for 14 days measured up to 16 days relative to control; type: functional
Method in brief: (§2)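 Nude mice bearing HCT116 xenografts of 90–110 mm3, grouped as vehicle (0.1% Tween 80, n = 6) or treated (n = 7); oral dosing at 45 or 80 mg/kg on days 0, 2, 4, 6, 8, 10, 12 and 14. Tumor volume and body weight followed over 16 days; tumor effect given as T/C; two-tailed Student t-test versus control, with standard errors shown.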

HCT-116 [7] = assay: Induction of cell cycle arrest in human HCT116 cells assessed as accumulation at G2/M phase at 10 uM after 24 hrs by flow cytometry (reference value: 9.5 %); type: functional; method in brief: as §1
HCT-116 [8] = assay: Antitumor activity against human HCT116 cells xenografted in BALB/c nu/nu mouse assessed as suppression of tumor growth at 45 mg/kg, po administered every alternate days for 14 days measured up to day 16 relative to control; type: functional; method in brief: as §2
[9] = Tmax in BALB/c mouse at 45 mg/kg, po by HPLC-ESI-MS/MS analysis; type: ADME, organism-based; parameters: dose 45 mg/kg, route oral; details: in vivo
Mus musculus [10] = assay: Toxicity in human HCT116 cells xenografted in BALB/c nu/nu mouse assessed as relative body weight change at 80 mg/kg, po for 14 days measured up to day 16; type: organism-based, HCT-116; parameters: dose 80 mg/kg, route oral; details: in vivo, 336 h; method in brief: as §2
[11] = Cmax in BALB/c mouse at 45 mg/kg, po by HPLC-ESI-MS/MS analysis; type: ADME, organism-based; parameters: dose 45 mg/kg, route oral; details: in vivo
HCT-116 [12] = assay: Induction of cell cycle arrest in human HCT116 cells assessed as accumulation at G2/M phase at 10 uM after 48 hrs by flow cytometry (reference value: 5.4 %); type: functional; method in brief: as §1
HCT-116 [13] = assay: Induction of cell cycle arrest in human HCT116 cells assessed as accumulation at S phase at 10 uM after 48 hrs by flow cytometry (reference value: 10.4 %); type: functional; method in brief: as §1
HCT-116 [14] = assay: Induction of cell cycle arrest in human HCT116 cells assessed as accumulation at S phase at 10 uM after 24 hrs by flow cytometry (reference value: 10.6 %); type: functional; method in brief: as §1
HCT-116 [15] = assay: Induction of cell cycle arrest in human HCT116 cells assessed as accumulation at G0/G1 phase at 10 uM after 24 hrs by flow cytometry (reference value: 74.2 %); type: functional; method in brief: as §1
Mus musculus [16] = assay: Toxicity in human HCT116 cells xenografted in BALB/c- nu.nu mouse assessed as relative body weight change at 45 mg/kg, po administered every alternate days for 14 days measured up to day 16; type: organism-based, HCT-116; parameters: dose 45 mg/kg, route oral; details: in vivo, 336 h; method in brief: as §2
HCT-116 [17] = assay: Induction of cell cycle arrest in human HCT116 cells assessed as accumulation at SubG1 phase at 10 uM after 48 hrs by flow cytometry (reference value: 2.3 %); type: functional; method in brief: as §1

Sequence of Histone deacetylase 2 (Q92769 whole entry): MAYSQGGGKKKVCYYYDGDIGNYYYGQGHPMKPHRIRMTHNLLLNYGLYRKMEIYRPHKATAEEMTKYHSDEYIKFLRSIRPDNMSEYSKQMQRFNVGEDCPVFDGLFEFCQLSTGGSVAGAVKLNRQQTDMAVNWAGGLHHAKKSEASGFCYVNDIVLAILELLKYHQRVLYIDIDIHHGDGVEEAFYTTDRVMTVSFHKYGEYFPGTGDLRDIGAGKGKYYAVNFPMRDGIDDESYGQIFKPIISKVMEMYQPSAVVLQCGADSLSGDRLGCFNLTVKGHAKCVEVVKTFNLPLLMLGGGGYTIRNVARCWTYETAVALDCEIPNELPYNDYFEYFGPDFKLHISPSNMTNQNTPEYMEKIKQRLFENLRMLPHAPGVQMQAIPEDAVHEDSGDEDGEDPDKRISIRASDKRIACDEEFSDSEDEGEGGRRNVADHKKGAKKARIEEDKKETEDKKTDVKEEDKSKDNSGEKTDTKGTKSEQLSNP
Sequence of Histone deacetylase 1 (Q13547 whole entry): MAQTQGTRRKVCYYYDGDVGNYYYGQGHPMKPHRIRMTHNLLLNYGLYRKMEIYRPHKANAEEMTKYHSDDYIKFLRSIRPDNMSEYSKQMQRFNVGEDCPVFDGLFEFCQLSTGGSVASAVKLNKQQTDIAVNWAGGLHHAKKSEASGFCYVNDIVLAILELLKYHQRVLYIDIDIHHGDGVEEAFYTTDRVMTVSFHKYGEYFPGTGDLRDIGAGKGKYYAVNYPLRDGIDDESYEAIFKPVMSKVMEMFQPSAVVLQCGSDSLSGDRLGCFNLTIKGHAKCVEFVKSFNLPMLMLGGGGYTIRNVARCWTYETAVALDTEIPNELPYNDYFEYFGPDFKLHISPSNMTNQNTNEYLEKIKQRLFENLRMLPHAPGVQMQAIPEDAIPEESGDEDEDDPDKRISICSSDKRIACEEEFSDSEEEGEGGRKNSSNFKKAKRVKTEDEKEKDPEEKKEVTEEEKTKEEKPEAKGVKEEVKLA

| IC50 (Histone deacetylase 1) [nM] | IC50 (Histone deacetylase 2) [nM] | solubility [1] [µg/mL] | IC50 (HCT-116 [2]) [nM] | half-life [3] [h] | Tmax [9] [h] | Cmax [11] [µM] | Compound | Activity (HCT-116 [4]) [%] | Activity (HCT-116 [5]) [%] | T/C (HCT-116 [6]) [%] | Activity (HCT-116 [7]) [%] | T/C (HCT-116 [8]) [%] | Activity (Mus musculus [10]) | Activity (HCT-116 [12]) [%] | Activity (HCT-116 [13]) [%] | Activity (HCT-116 [14]) [%] | Activity (HCT-116 [15]) [%] | Activity (Mus musculus [16]) | Activity (HCT-116 [17]) [%] |
| --- | --- | --- | --- | --- | --- | --- | --- | --- | --- | --- | --- | --- | --- | --- | --- | --- | --- | --- | --- |
| 1170 | 3360 | 200 (≈ 477 µM) | 1200 | – | – | – | Nc1ccccc1NC(=O)c1ccc(CN(CCO)Cc2ccc3c(c2)OCO3)cc1 | – | – | – | – | – | – | – | – | – | – | – | – |
| 60 | 740 | < 100 | 490 | – | – | – | Nc1ccc(-c2cccs2)cc1NC(=O)c1ccc(CN(CCO)Cc2ccc3c(c2)OCO3)cc1 | – | – | – | – | – | – | – | – | – | – | – | – |
| 50 | 670 | 600 (≈ 1220 µM) | 510 | 2.2 | 1 | 8.3 | CCN1CCN(C(=O)NCc2ccc(C(=O)Nc3cc(-c4cccs4)ccc3N)cc2)C(=O)C1=O | 75.3 | 2.3 | 47 | 22.4 | 60 | Non-toxic | 20.5 | 2.8 | 3.8 | 71.5 | Non-toxic | 1.4 |
| 80 | 800 | 1000 (≈ 2220 µM) | 530 | – | – | – | CN1CCN(C(=O)NCc2ccc(C(=O)Nc3cc(-c4cccs4)ccc3N)cc2)CC1 | – | – | – | – | – | – | – | – | – | – | – | – |
| 100 | 880 | – | 440 | – | – | – | Nc1ccc(-c2cccs2)cc1NC(=O)c1ccc(CNC(=O)N2CCOCC2)cc1 | – | – | – | – | – | – | – | – | – | – | – | – |
| 40 | 470 | 500 (≈ 1320 µM) | 560 | – | – | – | CCC(=O)NCc1ccc(C(=O)Nc2cc(-c3cccs3)ccc2N)cc1 | 75 | 4.6 | – | 10.7 | – | – | 20.8 | 2.8 | 5.2 | 79.5 | – | 1.4 |
| – | – | – | 760 | – | – | – | Nc1ccccc1NC(=O)c1ccc(CNC(=O)OCc2cccnc2)cc1 [ENTINOSTAT] | 62.1 | 8.8 | – | 13.6 | 51 | – | 5.5 | 2.2 | 4.9 | 72.7 | Toxic | 30.2 |
